High-throughput results deposited in PubChem by several laboratories.
The list is not random: actives were taken first. Their share in the collection is about 1.5%.
VLA-4 inh – inhibition in a human VLA-4 binding assay | VLA-4 expressing cells, ligand binding flow cytometry | inhibition, % (about 7 µM as worked out from the volumes in the protocol) | 330,000 tested, 0.2% active; in the data active means inhibition above about 50%
Platelet DG rel – modulates dense granule release in human platelets; human platelet-rich plasma, SFLLRN dense granule ATP release, luminescence; inhibition, %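 (compounds screened at 7.5 µM in platelet-rich plasma)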; 300,000 tested, 0.22% active; AID 1663;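 active means mean replicate score, as percent of positive control, at or above 50; inconclusive means mean below 50 but at least one replicate at or above 50; inactive means mean and every replicate below 50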
SENP1 inh – blocks the human SENP1 SUMO protease catalytic domain; Q9P0U3; recombinant SENP1 catalytic domain, CyPet-SUMO1-YPet FRET cleavage; inhibition, % at 10 µM; 360,000 tested, 0.21% active;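 active means inhibition at least 30% at 10 µM, raw YFP signal under a set limit, fluorescence ratio 0.5 to 1.5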;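 further: 0% = enzyme with DMSO and 100% = no enzyme wells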
Target sequence (Q9P0U3 419-644 limits assumed): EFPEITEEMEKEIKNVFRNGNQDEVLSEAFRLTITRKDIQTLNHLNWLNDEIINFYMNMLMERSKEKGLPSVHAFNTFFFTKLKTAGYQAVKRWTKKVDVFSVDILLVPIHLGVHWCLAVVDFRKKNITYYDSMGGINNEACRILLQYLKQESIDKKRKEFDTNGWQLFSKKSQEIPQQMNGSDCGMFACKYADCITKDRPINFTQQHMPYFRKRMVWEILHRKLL
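Assay system – human recombinant His6-tagged SENP1 catalytic domain enzyme · Input – SENP1 enzyme, 20 pM final · Buffer or medium – Tris pH 8 buffer plus EDTA, NaCl, BME, BSA, NP40, catalase · Schedule – 50 min reaction at room temperature · Technique – FRET read of cyan and yellow fluorescence · Control set – no-enzyme wells low, DMSO-plus-enzyme wells high control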
Myeloid diff 2 – myeloid differentiation induction. 360,000 tested, 1% active. calls only at 10 µM. AID 624256. ER-HoxA9 myeloid progenitors, lysozyme-GFP differentiation, flow cytometry;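 active means normalized GFP-positive differentiation at or above the plate's own cutoff, the solvent-only control mean plus 3 SD; inconclusive means no clear call, values can overlap the other calls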;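 further: cells exposed to compound for four days before flow analysis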
Myeloid diff – promotes myeloid progenitor differentiation | shares compounds with Myeloid diff 2 | ER-HoxA9 myeloid progenitors, GFP/Mac1 double-positive flow | calls only | 2,300 tested, 2% active | AID 651706;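 active means share of green or green-and-red cells above 9 and 9% in run 1 or 4 and 3% in run 2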
GFP autofluor – counter-screen for myeloid differentiation promoters: compound fluorescence; ER-HoxA9 myeloid progenitors, no estrogen, GFP autofluorescence flow cytometry; vehicle wells 0%, positive control 100%; AID 651707; shares compounds with Myeloid diff 2; 2,300 tested, 7.4% active; fluorescence response, % (test concentration not listed);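 active means over 5% cells positive for green fluorescent reporter, or over 2% positive for both it and APC stain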;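 further: range taken on the double positive population between DMSO and positive control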
Active calls of the source: *; i = inactive; ? = inconclusive; / = no result given; + = active, no number.

SMILES | VLA-4 inh | Platelet DG rel | SENP1 inh | Myeloid diff 2 | Myeloid diff | GFP autofluor
COc1ccc(CN(C)c2ccc(S(=O)(=O)N3CCN(C)CC3)cc2[N+](=O)[O-])cc1OC | -13 | / | 1 | i | i | 1
COc1ccc(-c2nnc(SCC(=O)Nc3nc4ccccc4s3)n2C)cc1 | / | -1 | -3 | i | / | /
CCOC(=O)N1CCC(NC(=O)CN2C(=O)CSc3nc(C)cc(C)c32)CC1 | 9 | 26 | -3 | i | / | /
Cc1nn(C)c(C)c1NC(=O)CSc1nnc(C)n1-c1ccccc1 | -2 | -6 | 1 | + | i | 0
O=C(ONC(=O)C1C2C=CC(C2)C1C(=O)NOC(=O)c1ccccc1)c1ccccc1 (stereo not given) | / | / | 0 | i | i | 0
O=C(CCC(=O)N1CCN(c2ccc(O)cc2)CC1)c1ccc(Br)cc1 | 6 | 0 | / | / | / | /
COc1cc(C(CC(=O)O)n2cnnn2)ccc1OC(C)C (stereo not given) | 12 | 0 | 2 | i | / | /
O=c1cc(-c2ccccc2)oc2ccccc12 | 13 | / | 0 | i | / | /
COc1ccc(S(=O)(=O)N(C)CC(=O)Nc2cccc(C(C)=O)c2)cc1 | -7 | -5 | -12 | i | / | /
COC(=O)c1ccccc1NC(=O)C1CCC(=O)N1S(=O)(=O)c1ccc(C)cc1 (stereo not given) | 3 | -4 | 0 | i | i | 0
COc1cccc(CNC(=O)C2(C)CCCCN2C)c1 (stereo not given) | / | / | 2 | i | / | /
Nc1cccn2c(-c3ccc(Cl)cc3)cnc12 | -220 | 8 | -48 | + | i | 0
Cc1cccc(/C=N/NC(=O)c2ccc(NC(=O)c3ccc(Cl)cc3)cc2)n1 | 1 | 20 | -42 | + | i | 2
Cc1ccc(S(=O)(=O)N2C[C@@H]3CCCC[C@@H]3[C@@H](C)[C@H]2c2cn(Cc3ccccc3)c3ncccc23)cc1 | / | / | 1 | i | i | 0
COc1ccc(NC(=O)COC(=O)c2ccc3ccccc3n2)cc1 | -7 | / | 7 | i | / | /
COc1ccc(CNc2ccc3c(c2)CCC3)cc1Br | -18 | -3 | -34 | i | / | /
C=CCn1cnnc1SCC(=O)N(C1CCCCC1)C1CCS(=O)(=O)C1 (stereo not given) | 4 | / | 2 | i | i | 0
Cc1ccc(S(=O)(=O)NCc2ccccc2)cc1C(=O)NC(C)c1ccc(S(N)(=O)=O)cc1 (stereo not given) | / | / | 2 | i | / | /
O=C1C2CCCN2C(=S)N1C1CCCCC1 (stereo not given) | 21 | -1 | 1 | i | / | /
N#Cc1cc(C#N)c(N2CCN(c3ccccn3)CC2)nc1N | -13 | -16 | -52 | + | i | 0
CCN(CC)C(=O)[C@H]1C[C@H](CC(=O)NC(C)(C)C)C(=O)N2CCc3c([nH]c4cc(-c5ccco5)ccc34)[C@]12C | / | / | -34 | + | i | 0
CC12CS(=O)(=O)CC1SC(=S)N2c1ccccn1 (stereo not given) | 6 | 13 | 3 | + | i | 0
CN(C)CCN1CCc2ccccc21 | 14 | 1 | -4 | + | i | 0
NC(=O)CC(NC(=O)Cc1ccc(Cl)cc1)c1ccc(NC2CCCCC2)c([N+](=O)[O-])c1 (stereo not given) | 2 | 0 | 0 | i | i | 0
Cc1cccc(C)c1N1CCN(CCn2c(=S)[nH]c3ccccc3c2=O)CC1 | -1 | -1 | 2 | i | / | /
SMILES | VLA-4 inh | Platelet DG rel | SENP1 inh | Myeloid diff 2 | Myeloid diff | GFP autofluor
COC(=O)c1ccc(C2C(C(C)=O)=C(O)C(=O)N2CCO)cc1 (stereo not given) | 12 | -1 | -1 | i | i | 1
COc1ccc(/C=N/NC(=O)c2ccc(N(C)S(=O)(=O)c3ccccc3)cc2)cc1 | -11 | 14 | 1 | i | / | /
Cc1cc(C)n2c(NC3CCCC3)c(-c3cc4ccccc4o3)nc2n1 | / | / | -20 | i | i | 2
C=CCn1c(N2CCN(c3ccc(OC)cc3)CC2)nc2c1c(=O)[nH]c(=O)n2C | 1 | -4 | 3 | i | i | 0
CC(=O)Nc1cccc(-c2ccnc3c2CC(C)(C(=O)NCc2ccc(N(C)C)cc2)O3)c1 (stereo not given) | / | / | 1 | + | i | 0
CCN(CC)CCN(C(=O)c1cccc(N2C(=O)CCC2=O)c1)c1nc2cc3c(cc2s1)OCO3 | 2 | -4 | -1 | i | / | /
O=C(COC(=O)CCC(=O)c1cccs1)NCCc1ccccc1 | 14 | / | 1 | i | / | /
COc1ccccc1C1CC(c2ccc(Br)cc2)=NN1C(=O)c1cccnc1 (stereo not given) | 9 | -2 | -17 | i | i | 0
Cc1sc2ncnc(NCCc3ccc(S(N)(=O)=O)cc3)c2c1C | 10 | 1 | -1 | i | i | 0
COc1ccc(CCN(C)c2ccc(S(=O)(=O)N3CCCC3)cc2[N+](=O)[O-])cc1OC | / | -36 | 2 | i | / | /
Cc1cc(C)n(CC(=O)NNC(=O)C2CC(=O)N(Cc3ccccc3Cl)C2)n1 (stereo not given) | -1 | -1 | 1 | i | / | /
CCn1c(/C=C/c2c[nH]c3ccccc23)nc2ccccc2c1=O | 2 | -5 | -29 | i | / | /
Cc1ccc(-c2csc(NC(=O)/C=C/c3cccs3)n2)cc1C | 13 | 3 | 1 | i | i | 0
O=C(Cc1ccccc1)N/N=C/c1cc(Br)c(Br)o1 | 4 | -1 | 1 | i | i | 1
COc1ccc(C2C(=O)N(C3CCCCC3)CC(=O)N2Cc2ccc3c(c2)OCO3)cc1 (stereo not given) | 0 | -1 | 2 | i | i | 4
NS(=O)(=O)c1ccc(NC(=S)NCc2ccccc2)cc1 | 35 | 19 | 1 | i | / | /
COC(=O)c1cn(NC(=O)c2ccc(OC)c(OC)c2)c(=O)c2ccccc12 | 1 | 8 | 0 | + | i | 0
Cn1c(SCC(=O)O)nnc1C1CCCCC1 | -4 | -7 | 4 | + | i | 0
CCCC1=[N+](CC(=O)c2ccccc2)CCn2c(C)ccc21 | 19 | -2 | -14 | + | i | 0
COc1ccc2cc(C#N)c(SCC(=O)NNC(=O)Cc3ccccc3)nc2c1 | -5 | 2 | -60 | i | / | /
Cc1cccc(CCNc2nc3ccccc3n3nnnc23)c1 | 15 | 0 | -40 | + | i | 0
CCn1c(CNC(=O)COc2ccc(C(C)C)cc2)nnc1SCC(=O)Nc1ccc(F)cc1 | -4 | -8 | 0 | i | i | 0
CCNc1ccc(S(=O)(=O)N(C)C)cc1NCC(=O)Nc1ccc(F)c(Cl)c1 | -3 | 15 | -28 | i | i | 0
Cc1ccc(S(=O)(=O)N2C[C@H]3C(=O)C[C@@H](c4ccccc4)N(S(=O)(=O)c4ccc(C)cc4)[C@H]3C[C@H]2c2ccccc2)cc1 | / | / | -1 | i | / | /
Cc1c2ccccc2c(C)c2c1ccc1ccccc12 | 3 | / | -6 | i | / | /
SMILES | VLA-4 inh | Platelet DG rel | SENP1 inh | Myeloid diff 2 | Myeloid diff | GFP autofluor
CCCCc1nn(-c2cc(Cl)ccc2OC)c2c1C(=O)CC(C)(C)C2 | -3 | 12 | 3 | i | i | 1
CCOC(=O)N1CCN(C(=O)CN(C2CCCCC2)S(=O)(=O)c2ccc(F)cc2)CC1 | -154 | -1 | 2 | i | / | /
C1CCC2(CC1)C1=C(CCCC1)Nc1nnnn12 | -5 | -1 | -26 | + | i | 0
CC(C)(C)OC(=O)C[C@@H]1C/C=C\C[C@H](CC(=O)N[C@H](CO)Cc2ccccc2)C(=O)N[C@@H](Cc2ccccc2)COC1=O | -3 | / | -1 | i | i | 0
COc1ccc2ccc(O)c(CN(C)CC(=O)Nc3ccccc3C(F)(F)F)c2c1 | 5 | -10 | 0 | i | / | /
COc1ccc(-c2cc(NC(C)=O)c3ncc(-c4ccc(OC)c(OC)c4)n3c2)cc1OC | / | / | -29 | i | / | /
